The list is a sample of the results.
Apaf-1 act: human Apaf-1 activation. Apaf-1 apoptosome caspase-3 activation, DEVD-Rh110 fluorescence; active compounds read low. activity change, negative = activation, % at 20 µM. hit rate 0.31% among 330,000. AID 489031;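 active means activity change at or below -40% at 20 µM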
Target sequence (O14727 whole entry, looked up): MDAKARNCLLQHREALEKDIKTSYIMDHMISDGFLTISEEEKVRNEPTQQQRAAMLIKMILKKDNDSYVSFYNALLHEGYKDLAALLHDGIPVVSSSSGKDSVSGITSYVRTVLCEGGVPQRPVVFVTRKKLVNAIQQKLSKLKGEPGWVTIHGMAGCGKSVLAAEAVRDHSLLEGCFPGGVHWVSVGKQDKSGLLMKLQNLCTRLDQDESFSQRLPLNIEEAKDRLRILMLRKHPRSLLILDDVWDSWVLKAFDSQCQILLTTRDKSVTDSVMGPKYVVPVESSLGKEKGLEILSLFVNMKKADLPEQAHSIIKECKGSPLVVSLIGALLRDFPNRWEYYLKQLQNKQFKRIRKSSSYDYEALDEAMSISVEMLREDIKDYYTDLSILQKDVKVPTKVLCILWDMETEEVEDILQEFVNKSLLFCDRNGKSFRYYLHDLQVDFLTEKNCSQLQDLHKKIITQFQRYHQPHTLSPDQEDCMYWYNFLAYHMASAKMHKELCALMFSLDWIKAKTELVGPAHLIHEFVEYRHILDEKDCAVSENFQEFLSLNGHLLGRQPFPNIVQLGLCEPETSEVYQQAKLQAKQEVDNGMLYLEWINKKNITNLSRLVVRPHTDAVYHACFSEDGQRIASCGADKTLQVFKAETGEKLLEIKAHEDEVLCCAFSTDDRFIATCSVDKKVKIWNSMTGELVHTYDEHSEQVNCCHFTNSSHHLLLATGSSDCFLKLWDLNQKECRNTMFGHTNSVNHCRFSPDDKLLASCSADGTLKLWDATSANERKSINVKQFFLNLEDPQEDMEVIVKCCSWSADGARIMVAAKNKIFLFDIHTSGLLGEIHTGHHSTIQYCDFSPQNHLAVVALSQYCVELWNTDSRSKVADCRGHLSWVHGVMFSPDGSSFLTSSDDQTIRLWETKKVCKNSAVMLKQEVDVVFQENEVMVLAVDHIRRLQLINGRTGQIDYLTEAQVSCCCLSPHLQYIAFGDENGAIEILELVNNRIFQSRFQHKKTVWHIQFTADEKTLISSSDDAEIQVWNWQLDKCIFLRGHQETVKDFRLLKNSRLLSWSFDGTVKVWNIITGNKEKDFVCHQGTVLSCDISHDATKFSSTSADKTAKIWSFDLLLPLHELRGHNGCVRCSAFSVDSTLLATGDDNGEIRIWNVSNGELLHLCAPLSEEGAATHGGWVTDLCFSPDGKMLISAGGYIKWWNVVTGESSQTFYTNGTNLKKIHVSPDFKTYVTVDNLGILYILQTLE
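System: Reconstituted apoptosome of Apaf-1, cytochrome c, caspase-9, procaspase-3 | Reagent: dATP, cytochrome c, and (Z-DEVD)2-Rh110 caspase-3 substrate | Times: 30 min compound preincubation and 50 min reaction, both room temperature | Detection: Caspase-3-released Rh110 fluorescence, 540 nm emission, 480 nm excitation | Measure: Caspase-3 activity via Apaf-1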
Rh110 interf act: Rh110 signal interference in Apaf-1 activator counter-screen. shares compounds with Apaf-1 act. Rh110 fluorescence interference, quenched caspase reaction, Ex480/Em540. fluorescence interference (activity change), % at 20 µM, hits read low. 980 tested, under 10 active. AID 504616;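 active means mean activity change at or below -40% when tested at 20 µM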
Apaf-1 act conf2: confirmation of human Apaf-1 activators; shares compounds with Apaf-1 act; reconstituted apoptosome caspase-3 activity, DEVD-Rh110 fluorescence; active compounds read low; activity change, negative = activation, % at 20 µM; hit rate 5% among 980; AID 504617;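 active means mean activity change at or below -40%, meaning activation of 40% or more, at 20 µM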
* marks the source's active call; other numbers are inactive results; nt = no result shown.

SMILES	Apaf-1 act	Rh110 interf act	Apaf-1 act conf2
C=CCN1C=C2C(=O)C(C)(OC(=O)CCC(=O)OC)C(=O)C(Br)=C2C=C1c1ccc(OC)cc1 (stereo not given)	67	nt	nt
COCCCNC(=O)c1c(N)n(-c2cccc(S(N)(=O)=O)c2)c2nc3ccccc3nc12	43	nt	nt
O=C(NCCO)c1ccc2nc(-c3ccco3)c(-c3ccco3)nc2c1	78	nt	nt
Cn1c(NC(=O)c2ccc(Cl)s2)cc(=O)n(C)c1=O	66	nt	nt
COC(=O)C1=C(C)N(Cc2ccccc2)C(=NCc2ccccc2)N[C@H]1c1ccccc1	47	nt	nt
CCn1c2ccccc2c2cc(NC(C)=O)ccc21	-226*	-1	-1
COc1ccc(/C=N/NC(=O)c2cc(=O)[nH]c3ccccc23)cc1OC	-544*	-15	7
C#CCOCCOCCOCCNc1nc(N2CCN(C(=O)CCCCCCCCCCNC(=O)Cn3cc(C[C@@H](C)O)nn3)CC2)nc(N2CCN(C(=O)CCCCCCCCCCNC(=O)[C@H](CCCN=C(N)N)n3cc(C[C@@H](C)CC)nn3)CC2)n1	62	nt	nt
CC1=NN(c2ccc(Cl)cc2)C(=O)C1C(c1ccccc1O)c1c(C)[nH]n(-c2ccc(Cl)cc2)c1=O (stereo not given)	97	nt	nt
COc1ccc(C[C@H]2CN3C(=NC[C@@H]3C(C)C)N2CCNC(=O)c2ccc(C)c(Br)c2)cc1	47	nt	nt
COc1cc2c(C#N)c(N3CCCCC3)nc(N)c2c(N)n1	97	nt	nt
COc1ccccc1/C=N/Nc1cc(N(C)C)nc(N(C)C)n1	84	nt	nt
C=CCNC(=O)CN(c1cccc(Br)c1)S(C)(=O)=O	-56*	2	7
CCC(C)NC(=O)C1CCN(S(=O)(=O)c2cccc3cccnc23)CC1 (stereo not given)	-456*	-6	9
CC(C)CC(=O)NC(NC(=S)Nc1sc2c(c1C#N)CCCC2)C(Cl)(Cl)Cl (stereo not given)	-215*	5	34
COc1ccc(C(CNC(=O)c2cccc(S(=O)(=O)N(C)c3ccccc3)c2)N2CCCC2)cc1 (stereo not given)	43	nt	nt
CCOC(=O)c1ccc(N=c2sc(C(=O)OC)cc(=O)n2CCCN2CCOCC2)cc1	2	nt	nt
COc1ccc(C2/C(=C(/O)c3ccc4c(c3)CC(C)O4)C(=O)C(=O)N2CCCn2ccnc2)cc1 (stereo not given)	42	nt	nt
CN(CC(=O)Nc1ccc(F)cc1)C(=O)C1CC(=O)N(Cc2ccccc2)C1 (stereo not given)	44	nt	nt
O=C1CCN2C=Nc3cccc4ccc1c2c34	43	nt	nt
CC1(C)CNc2cc(N)ccc2S1	50	nt	nt
COC(=O)c1ccc(/C=C2/SC(=S)N(CCCC(=O)Nc3ccc(O)cc3)C2=O)cc1	-67*	-1	-27
CC1CCN(CCc2nc3cc(NC(=O)COc4ccccc4)ccc3n2C)CC1	52	nt	nt
O=[N+]([O-])c1ccc(O)c(C=Nc2cccc3ccccc23)c1	88	nt	nt
Fc1ccc(NC(=S)Nc2cccc3ccccc23)cc1F	81	nt	nt
SMILES	Apaf-1 act	Rh110 interf act	Apaf-1 act conf2
COC(=O)C1=C(C)N(Cc2ccccc2)C(=NCCc2ccccn2)N[C@H]1c1cccc(C(F)(F)F)c1	48	nt	nt
NC1=NC[C@H](Cc2ccccc2)N1CCCCC1CCCCC1	67	nt	nt
O=C(NCc1cccnc1)c1cc(Sc2cccc(Cl)c2)nc2ccccc12	-47*	12	19
CN1CCN(CCCNC(=O)c2cc3c(-c4ccc(Cl)cc4)nn(C)c3s2)CC1	43	nt	nt
CCOC(=O)c1[nH]c2ccc(Br)cc2c1NC(=O)CCN1CCCC(C)C1 (stereo not given)	97	nt	nt
CCOC(=O)c1ccc(Nc2nc(N)c3cc(OC)c(OC)cc3n2)cc1	54	nt	nt
COc1ccc(NS(=O)(=O)c2cc(C(=O)N3CCC3)ccc2C)cc1	48	nt	nt
Cc1ccc(C(=O)NCCN2C3=NC[C@H](C)N3C[C@H]2Cc2ccc(O)cc2)cc1Br	-440*	0	8
CCOC(=O)C(=O)Nc1cc(Cl)ccc1C	-54*	11	10
Nc1ccc2cn[nH]c2c1	52	nt	nt
C=CCn1c(COc2cccc(C)c2)nnc1SC(C)C(=O)NC1CC1 (stereo not given)	41	nt	nt
COc1ccc(C2C(C#N)=C(N)Oc3n[nH]c(-c4ccccn4)c32)c(OC)c1OC (stereo not given)	-508*	7	19
COc1cc(/C=C/c2nc(N)nc(-c3ccccc3O)n2)cc(OC)c1OC	-517*	14	17
COc1ccc2c(c1)Cc1sc(NC(C)=O)nc1-2	73	nt	nt
Cn1nc(-c2ccc(Cl)cc2)nc2c(=O)n(C)c(=O)nc1-2	99	nt	nt
COc1cc(CNc2ccc(N3CCOCC3)cc2)cc(Br)c1OC	-85*	3	2
Cc1ccc(C(=O)c2c3ccc(N)cc3nn2CCC(N)=O)cc1	82	nt	nt
O=C(OCC(=O)N1CCN(S(=O)(=O)c2ccccc2)CC1)c1ccc([N+](=O)[O-])o1	80	nt	nt
O=C1NCN(c2ccccc2)C12CCN(CCCC(c1ccc(F)cc1)c1ccc(F)cc1)CC2	55	nt	nt
O=C(NCCNc1ccc2ccccc2c1)c1cccn2c(=O)c3sccc3nc12	51	nt	nt
CCN1C(=O)CC(c2ccccc2)N(C2CCCC2)c2nc(Nc3ccc(C(=O)NC4CCN(C)CC4)cc3OC)ncc21 (stereo not given)	70	nt	nt
CC(=O)N1CCC(=O)Nc2ccc([N+](=O)[O-])cc21	-64*	5	10
CCCCCCCCCCCCCCCC[n+]1ccc(/C=N/O)cc1	80	nt	nt
O=C(Nc1ccncc1)c1cc(-c2cccc(Br)c2)nc2ccccc12	47	nt	nt
Cn1c(=O)c2c(SCC(=O)NC3CCCC3)nc(CC(C)(C)C)nc2n(C)c1=O	-508*	0	8
SMILES	Apaf-1 act	Rh110 interf act	Apaf-1 act conf2
CC(C)(C)NS(=O)(=O)c1ccc(CCC(=O)O)cc1	-99*	nt	nt
CCCCCCCNC(=O)C1(CC2CC(c3ccc(Cl)cc3)=NO2)CCNCC1 (stereo not given)	41	nt	nt
CN(C)CCCNS(=O)(=O)c1ccc(N2CCC(c3ccc(Cl)cc3)=N2)cc1	73	nt	nt
COc1ccc(O)c(N)c1	76	nt	nt
Nc1ccc2c(c1)C(=O)C(=O)c1ccccc1-2	98	nt	nt
C[C@@H](CSc1ccc(Br)cc1)CN1CC[C@H](NC(=O)OCc2ccccc2)CCC1=O	40	nt	nt
Cc1ccc(-c2csc3nc4c5ccccc5c(NCCCN(C)C)nn4c(=O)c23)cc1	42	nt	nt
COc1cc([N+](=O)[O-])ccc1NC(=O)NNC(=O)c1sccc1C	-60*	8	12
CN(C)C=Nc1ccc2nc3c(cc2c1)[nH]c1ccccc13	46	nt	nt
O=C1C(Cl)=C(N2CCC(C(=O)O)CC2)C(=O)c2ccccc21	75	nt	nt
CCN(CC)CCOC(=O)c1ccc(N/C=C(/C#N)c2nc(-c3ccc(OC)c(OC)c3)cs2)cc1	55	nt	nt
O=c1ccc2cc3c([nH]c4ccc(Br)cc43)oc-2c1O	85	nt	nt
CC[C@@H](C)[C@@H]1CN([C@@H](CN2CCC[C@H]2CN2C(N)=NC[C@H]2CC(C)C)C(C)C)C(=N)N1CCc1ccc(Cl)c(Cl)c1	63	nt	nt
O=C(NCC(F)(F)F)c1ccc(S(=O)(=O)Nc2ccccc2N2CCCC2)cc1	54	nt	nt
Fc1ccccc1Nc1nc(-c2ccncc2)nc2ccccc12	-321*	2	8

Screening data from PubChem.
